Measurements reported in ChEMBL document CHEMBL4229515, “A novel synthesis of 2-arylbenzimidazoles in molecular sieves-MeOH system and their antitubercular activity” (Bioorg Med Chem, 2018).

Legend:
Format in all cases: organism-based
Conditions in all cases: in vivo, 168 h
Mus musculus [1] = test: Acute toxicity in Swiss albino mouse assessed as effect on SGPT levels at 5 mg/kg, po after 7 days (reference value: 16.08 +/- 1.38 U/L)
Mus musculus [2] = test: Acute toxicity in Swiss albino mouse assessed as effect on ALKP levels at 5 mg/kg, po after 7 days (reference value: 219.20 +/- 5.9 U/L)
Mus musculus [3] = test: Acute toxicity in Swiss albino mouse assessed as effect on haemoglobin levels at 5 mg/kg, po after 7 days (reference value: 12.29 +/- 0.53 g/dL)
Mus musculus [4] = test: Acute toxicity in Swiss albino mouse assessed as effect on cholesterol levels at 5 mg/kg, po after 7 days (reference value: 89.73 +/- 10.76 mg/dL)
Mus musculus [5] = test: Acute toxicity in Swiss albino mouse assessed as effect on triglyceride levels at 5 mg/kg, po after 7 days (reference value: 45.21 +/- 2.95 mg/dL)
Mus musculus [6] = test: Acute toxicity in Swiss albino mouse assessed as effect on albumin levels at 5 mg/kg, po after 7 days (reference value: 3.53 +/- 0.35 mg/dL)
Mus musculus [7] = test: Acute toxicity in Swiss albino mouse assessed as effect on tissue protein levels at 5 mg/kg, po after 7 days (reference value: 0.06 +/- 0.004 mg/mL)
Mus musculus [8] = test: Acute toxicity in Swiss albino mouse assessed as effect on MDA levels per mg of tissue protein at 5 mg/kg, po after 7 days (reference value: 0.24 +/- 0.05 nmol)
Mus musculus [9] = test: Acute toxicity in Swiss albino mouse assessed as effect on GSH levels per mg of tissue protein at 5 mg/kg, po after 7 days (reference value: 17.64 +/- 1.03 micromol)
Mus musculus [10] = test: Acute toxicity in Swiss albino mouse assessed as effect on RBC count at 50 mg/kg, po after 7 days (reference value: 7.61 +/- 0.54 10^6/mm3)
Mus musculus [11] = test: Acute toxicity in Swiss albino mouse assessed as effect on WBC count at 50 mg/kg, po after 7 days (reference value: 7.47 +/- 1.61 10^3/mm3)
Mus musculus [12] = test: Acute toxicity in Swiss albino mouse assessed as effect on triglyceride levels at 50 mg/kg, po after 7 days (reference value: 45.21 +/- 2.95 mg/dL)
Mus musculus [13] = test: Acute toxicity in Swiss albino mouse assessed as effect on albumin levels at 50 mg/kg, po after 7 days (reference value: 3.53 +/- 0.35 mg/dL)
Mus musculus [14] = test: Acute toxicity in Swiss albino mouse assessed as effect on serum protein levels at 50 mg/kg, po after 7 days (reference value: 0.10 +/- 0.004 mg/mL)
Mus musculus [15] = test: Acute toxicity in Swiss albino mouse assessed as effect on MDA levels per mg of tissue protein at 50 mg/kg, po after 7 days (reference value: 0.24 +/- 0.05 nmol)
Mus musculus [16] = test: Acute toxicity in Swiss albino mouse assessed as effect on body weight at 300 mg/kg, po after 7 days (reference value: 28.25 +/- 0.54 g)
Mus musculus [17] = test: Acute toxicity in Swiss albino mouse assessed as effect on RBC count at 300 mg/kg, po after 7 days (reference value: 7.61 +/- 0.54 10^6/mm3)
Mus musculus [18] = test: Acute toxicity in Swiss albino mouse assessed as effect on SGPT levels at 300 mg/kg, po after 7 days (reference value: 16.08 +/- 1.38 U/L)
Mus musculus [19] = test: Acute toxicity in Swiss albino mouse assessed as effect on SGOT levels at 300 mg/kg, po after 7 days (reference value: 15.11 +/- 1.25 U/L)
Mus musculus [20] = test: Acute toxicity in Swiss albino mouse assessed as effect on haemoglobin levels at 300 mg/kg, po after 7 days (reference value: 12.29 +/- 0.53 g/dL)
Mus musculus [21] = test: Acute toxicity in Swiss albino mouse assessed as effect on triglyceride levels at 300 mg/kg, po after 7 days (reference value: 45.21 +/- 2.95 mg/dL)
Mus musculus [22] = test: Acute toxicity in Swiss albino mouse assessed as effect on albumin levels at 300 mg/kg, po after 7 days (reference value: 3.53 +/- 0.35 mg/dL)
Mus musculus [23] = test: Acute toxicity in Swiss albino mouse assessed as effect on serum protein levels at 300 mg/kg, po after 7 days (reference value: 0.10 +/- 0.004 mg/mL)
Mus musculus [24] = test: Acute toxicity in Swiss albino mouse assessed as effect on tissue protein levels at 300 mg/kg, po after 7 days (reference value: 0.06 +/- 0.004 mg/mL)
Mus musculus [25] = test: Acute toxicity in Swiss albino mouse assessed as effect on GSH levels per mg of tissue protein at 300 mg/kg, po after 7 days (reference value: 17.64 +/- 1.03 micromol)
Mus musculus [26] = test: Acute toxicity in Swiss albino mouse assessed as effect on body weight at 1000 mg/kg, po after 7 days (reference value: 28.25 +/- 0.54 g)
Mus musculus [27] = test: Acute toxicity in Swiss albino mouse assessed as effect on RBC count at 1000 mg/kg, po after 7 days (reference value: 7.61 +/- 0.54 10^6/mm3)
Mus musculus [28] = test: Acute toxicity in Swiss albino mouse assessed as effect on ALKP levels at 1000 mg/kg, po after 7 days (reference value: 219.20 +/- 5.9 U/L)
Mus musculus [29] = test: Acute toxicity in Swiss albino mouse assessed as effect on cholesterol levels at 1000 mg/kg, po after 7 days (reference value: 89.73 +/- 10.76 mg/dL)
Mus musculus [30] = test: Acute toxicity in Swiss albino mouse assessed as effect on albumin levels at 1000 mg/kg, po after 7 days (reference value: 3.53 +/- 0.35 mg/dL)
Mus musculus [31] = test: Acute toxicity in Swiss albino mouse assessed as effect on tissue protein levels at 1000 mg/kg, po after 7 days (reference value: 0.06 +/- 0.004 mg/mL)
Mus musculus [32] = test: Acute toxicity in Swiss albino mouse assessed as depression at 1000 mg/kg, po measured over 7 days
In short: (§1)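 Single acute oral dose of 5, 50, 300 or 1000 mg/kg body weight, with an untreated control group; n=6 mice per group. Animals observed for 7 days for morbidity, mortality, behaviour and body weight. At the end, blood and serum were analysed, and organs were examined grossly with absolute and relative weights. Data are mean±SE; P<0.05 was taken as significant versus control and the lower-dose groups.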

Mus musculus [33] = test: Acute toxicity in Swiss albino mouse assessed as effect on absolute liver weight at 5 to 1000 mg/kg, po after 7 days; in short: as §1
Mus musculus [34] = test: Acute toxicity in Swiss albino mouse assessed as effect on absolute spleen weight at 5 to 1000 mg/kg, po after 7 days; in short: as §1
Mus musculus [35] = test: Acute toxicity in Swiss albino mouse assessed as effect on relative liver weight at 1000 mg/kg, po after 7 days; in short: as §1

Work on `COc1ccc2c(c1)nc(-c1ccccc1OC)n2Cc1ccccc1OC` yielded an Activity (Mus musculus [1]) of 15.26 U/L, an Activity (Mus musculus [2]) of 172.1 U/L and an Activity (Mus musculus [3]) of 10.81 g/dL. The Activity (Mus musculus [4]) was 91.48 mg/dL, the Activity (Mus musculus [5]) was 48.61 mg/dL and the Activity (Mus musculus [6]) was 3.81 mg/dL. The Activity (Mus musculus [7]) was 0.06 mg/mL, the Activity (Mus musculus [8]) was 0.26 nmol and the Activity (Mus musculus [9]) was 15.6 µmol. The Activity (Mus musculus [10]) was 7.44 10^6/mm3, the Activity (Mus musculus [11]) was 6.33 10^3/mm3 and the Activity (Mus musculus [12]) was 41.98 mg/dL. The Activity (Mus musculus [13]) was 3.58 mg/dL, the Activity (Mus musculus [14]) was 0.09 mg/mL and the Activity (Mus musculus [15]) was 0.32 nmol. The Activity (Mus musculus [16]) was 25.47 g, the Activity (Mus musculus [17]) was 6.87 10^6/mm3 and the Activity (Mus musculus [18]) was 12.26 U/L. For the same molecule, the Activity (Mus musculus [19]) was 11.11 U/L, the Activity (Mus musculus [20]) was 11.51 g/dL and the Activity (Mus musculus [21]) was 43.04 mg/dL. For the same molecule, the Activity (Mus musculus [22]) was 3.79 mg/dL, the Activity (Mus musculus [23]) was 0.09 mg/mL and the Activity (Mus musculus [24]) was 0.05 mg/mL. The Activity (Mus musculus [25]) was 19.37 µmol, the Activity (Mus musculus [26]) was 22.86 g and the Activity (Mus musculus [27]) was 7.33 10^6/mm3. It also gave an Activity (Mus musculus [28]) of 118.06 U/L, an Activity (Mus musculus [29]) of 115.43 mg/dL and an Activity (Mus musculus [30]) of 2.89 mg/dL. The Activity (Mus musculus [31]) was 0.05 mg/mL, the Activity (Mus musculus [32]) was “Non-Toxic” and the Activity (Mus musculus [33]) was “Non-Toxic”. For the same molecule, the Activity (Mus musculus [34]) was “Non-Toxic” and the Activity (Mus musculus [35]) was “Toxic”.
